Bioassay records as filed in PubChem.
Hck-Nef inh = human Hck-Nef kinase inhibition | Recombinant Hck-YEEI plus Nef, Z-Lyte FRET kinase assay | 220,000 tested, 0.68% active | P08631 | inhibition, % at 20 µM;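 active means Hck-Nef kinase inhibition above about 50%, limit read from the data; inactive means inhibition below that limit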;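 further: 0% = DMSO with Hck plus Nef and 100% = Hck alone without Nef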
RanGTP-Imp inh = inhibitors of RanGTP-importin-beta interaction, primary screen, biochemical, FRET, CFP-Ran, YFP-importin-beta, homogeneous. inhibition, % (test concentration not listed). AID 2216. cell-free CFP-Ran/YFP-importin-beta FRET ratio. 300,000 tested, 1.1% active;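 active means more than half of the replicate wells show a fall in the fluorescence ratio signal beyond about 16%, limit read from the data, passing the limit was not always enough; inconclusive means exactly half of the replicate wells pass the set limit; inactive means fewer than half of replicates pass the limit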;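 further: 0% = DMSO wells and 100% = Ran loaded with GDP instead of GTP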
Runt-CBFb FRET = Runt domain-CBFb interaction inhibition; Q01196+Q13951; Cerulean-Runt/Venus-CBFb FRET ratio 530/480, 1 h; inhibition, % at 20 µM; 220,000 tested, 0.46% active;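 active means inhibition over about 50% at 20 µM in the single-dose screen, limit read from the data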;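 further: 0% = DMSO wells and 100% = excess unlabeled CBFb competitor control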
Target sequence (Q01196 whole entry, looked up, the tested form may be a part): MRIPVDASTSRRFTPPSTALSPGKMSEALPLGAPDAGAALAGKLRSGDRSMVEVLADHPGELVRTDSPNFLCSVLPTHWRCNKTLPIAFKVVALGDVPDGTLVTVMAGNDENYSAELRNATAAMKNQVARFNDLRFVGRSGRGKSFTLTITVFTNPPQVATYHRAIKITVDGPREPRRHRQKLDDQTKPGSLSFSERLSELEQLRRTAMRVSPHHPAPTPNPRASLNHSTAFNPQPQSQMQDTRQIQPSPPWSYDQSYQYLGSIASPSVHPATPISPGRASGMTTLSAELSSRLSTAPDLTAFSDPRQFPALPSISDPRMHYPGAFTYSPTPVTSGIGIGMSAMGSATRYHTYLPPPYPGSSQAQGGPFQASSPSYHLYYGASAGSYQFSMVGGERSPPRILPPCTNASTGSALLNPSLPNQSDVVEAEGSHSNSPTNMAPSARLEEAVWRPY
Target sequence (Q13951 whole entry, looked up, the tested form may be a part): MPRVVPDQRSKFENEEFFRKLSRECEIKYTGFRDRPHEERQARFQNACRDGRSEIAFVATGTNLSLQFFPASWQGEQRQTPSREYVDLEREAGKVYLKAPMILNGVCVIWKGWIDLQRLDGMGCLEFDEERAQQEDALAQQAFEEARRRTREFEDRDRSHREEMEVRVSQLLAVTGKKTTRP
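Assay system: Cerulean-Runt domain / Medium: Tris 50 mM pH 7.5, KCl, K2SO4, 0.01% BSA / Timing: protein complex preformed 1 h, compound exposure 1 h, room temperature, dark / Measured by: FRET, excitation 422 nm, emission at 530 and 480 nm / Evaluation: loss of energy transfer signal / Control set: 5 µM unlabeled CBFb as full-inhibition high control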
Runt-SMMHC FRET = blocks binding of human RUNX1 Runt domain to CBFb-SMMHC; Q01196+Q13951; Cerulean-Runt/Venus-CBFb-SMMHC FRET ratio 530/480, 1 h; inhibition, % at 20 µM; 220,000 tested, 0.74% active; AID 1434;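 active means mean inhibition across duplicate retests at 20 µM reaching about 50%, limit read from the data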;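 further: 0% = DMSO wells and 100% = wells with excess untagged CBFb-SMMHC; inhibitors lower the FRET ratio by blocking Runt binding to CBFb-SMMHC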
CaV13 ICDI inh = Disruptors of the CACNA1D IQ motif to Ca2+-dependent inactivation inhibitor domain association, primary screening, Förster resonance energy transfer in intact living …; HEK cells, CFP/YFP FRET ICDI-IQ, plate reader, 10 min; percent FRET-ratio fall versus neutral wells; inhibition, % at 12.3 µM; 340,000 tested, 0.098% active;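 active means mean replicate inhibition of at least 30% and at least 1% of replicates passing that level; inconclusive means only one of the two criteria is met; inactive means neither criterion is met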;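 further: 0% = median of the neutral control wells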
YIC FRET counter = counter-screen: alters YIC FRET probe signal | AID 435026 | shares compounds with RanGTP-Imp inh | IC50, µM | Purified YIC probe, intramolecular FRET ratio YFP/CFP | 1,000 tested, 40% active;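 active means fitted half-maximal inhibitory concentration no more than tenfold above the top dose tested; inconclusive means flat fit with 30 to 70% activity, or poor fit; inactive means half-maximal concentration beyond tenfold above the top dose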
* = called active by the depositor; ? = inconclusive; / = no result shown. The list is not random: actives were taken first. Their share in the collection is about 1.5%.

SMILES | Hck-Nef inh | RanGTP-Imp inh | Runt-CBFb FRET | Runt-SMMHC FRET | CaV13 ICDI inh | YIC FRET counter
CCOc1ccc(N2C(=O)CC(Cc3ccc(Br)cc3)C2=O)cc1 (stereo unspecified) | / | -0.6 | / | / | -6.1 | /
Cn1c(NC(=O)c2ccc(Cl)cc2)cc(=O)n(C)c1=O | 9.0 | -1.5 | 2.8 | 7.2 | -15.6 | /
Nc1nc(CSc2nc3ccccc3s2)nc(N2CCCCC2)n1 | -0.7 | 35.6* | -1.2 | 1.0 | / | >50
C[C@H]1CN([C@@H](C)CO)C(=O)c2cccc(NC(=O)c3ccc(-c4nccs4)cc3)c2O[C@H]1CN(C)C(=O)Nc1ccccc1 | / | / | / | / | / | >50
N#C/C(=C\N1CCN(Cc2ccc3c(c2)OCO3)CC1)c1nc2ccccc2s1 | 1.2 | 20.0* | 0.4 | 3.0 | -5.9 | >50
Fc1ccc(Nc2nnc(-c3ccncc3)s2)cc1Cl | / | / | / | / | -6.6 | /
Cc1cc(=O)n2ccccc2c1C#N | 14.9 | -0.3 | 8.1 | 13.4 | -9.6 | /
Cc1nc(C(=O)N2CCCC(C(=O)c3cccc(OC(C)C)c3)C2)cs1 (stereo unspecified) | / | 2.6 | / | / | -6.2 | /
Cc1ccc(Cc2nc(-c3cccnc3)no2)cc1 | 0.9 | -0.4 | 2.6 | -8.4 | -4.1 | /
Cc1cccc(C)c1OCC(=O)OC/C(O)=C(\C#N)c1nc2ccccc2[nH]1 | 4.9 | 26.0* | 3.1 | 1.0 | -4.4 | >50
O=C1N=c2ccccc2=C1c1sc(=S)n(-c2ccc(O)cc2)c1O | 10.9 | -1.9 | -4.8 | -6.2 | 5.7 | /
COc1ccc(C(=O)/C=C(\C)NCc2ccc3c(c2)OCO3)cc1 | 1.1 | 23.6* | -2.4 | -2.7 | / | >50
COc1ccc(NC(=O)CSc2nc3ccccc3c(=O)n2Cc2cccs2)c(OC)c1 | 1.0 | -8.4 | 0.6 | -4.3 | / | /
CCCCN(CCCC)CCNC(=O)CN1C(=O)CSc2ccc(S(=O)(=O)N3CCOCC3)cc21 | / | 2.9 | / | / | -6.9 | /
S=c1[nH]nc(-c2ccc3c(c2)OCO3)n1-c1ccccc1 | 0.6 | 5.2 | 4.5 | 15.2 | -2.3 | /
Cc1ccc2nc(C)c3c(c2c1)COC3 | -0.5 | 0.4 | -0.2 | 1.4 | -4.4 | /
NS(=O)(=O)c1cccc(NC(=O)CCCNC(=O)c2ccc(Cl)cc2)c1 | / | -1.6 | / | / | -2.7 | /
CCOCCCNC(=O)/C(C#N)=C/c1ccc(-c2ccc(S(=O)(=O)N3CCOCC3)cc2)o1 | 2.2 | ? | 3.2 | 9.6 | / | /
Cc1cc(OCC(=O)NC2CC2)c2c(C)cc(=O)oc2c1 | / | 1.4 | / | / | / | /
CCOc1ccccc1NC1=CC(=O)CC(c2ccccc2)C1 (stereo unspecified) | 1.9 | 24.4* | -2.4 | -8.4 | -5.7 | >50
O=C(O)Cn1cc(/C=C2/SC(=O)N(CC(=O)N3CCCCCC3)C2=O)c2ccccc21 | 24.0 | 17.0* | 8.0 | 27.1 | -6.3 | >50
CCOC(=O)N1CCN(c2cc(=O)n(C3CCCCC3)c(=O)[nH]2)CC1 | 5.5 | 18.8* | 5.0 | -0.6 | -4.4 | >50
CC(=O)Nc1sc(N/N=C\c2ccccc2)nc1-c1cccs1 | 13.6 | 4.4 | 12.2 | -3.0 | -3.0 | /
NNc1nc(-c2ccccc2Cl)c2cc(Br)ccc2n1 | / | 3.1 | / | / | -19.8 | /
O=C(O)COc1ccc(F)cc1Br | -6.3 | 25.5* | 1.1 | -0.5 | -4.0 | >50
SMILES | Hck-Nef inh | RanGTP-Imp inh | Runt-CBFb FRET | Runt-SMMHC FRET | CaV13 ICDI inh | YIC FRET counter
CN(Cc1cnc2nc(N)nc(N)c2n1)c1ccc(C(=O)N[C@@H](CCC(=O)O)C(=O)O)cc1 | / | 23.3* | / | / | -4.5 | >50
O=C(Nc1ccccc1)C1CCN(S(=O)(=O)c2ccc3c(c2)OCCO3)CC1 | / | 5.3 | / | / | -4.4 | /
COc1ccccc1C(=O)c1cc2ccc(O)cc2oc1=O | 30.0 | 54.8* | 114.4* | 126.6* | 144.4* | 7.12*
CC(=O)c1ccc(-c2cccs2)s1 | 38.1 | 18.6* | 78.4* | 142.6* | 8.8 | 28.9*
Cc1sc2nc(SCC(=O)NCc3ccco3)n(-c3ccccc3)c(=O)c2c1C | 2.5 | 22.7* | -1.6 | -1.9 | -7.6 | >50
COc1ccc(-c2c(C)c3ccc(O)cc3oc2=O)cc1OC | / | 20.0* | / | / | -15.3 | 34.3*
CC(Oc1ccccc1)C(=O)N=C1SC2CS(=O)(=O)CC2N1Cc1ccc(F)cc1 (stereo unspecified) | / | -5.8 | / | / | -14.9 | /
O=C(CO/N=C/c1c(Cl)cccc1Cl)NNC(=O)c1ccc(Cl)cc1 | 23.4 | 4.5 | 0.9 | -1.1 | -5.2 | /
Nc1c(C(=O)Nc2ccccc2)c2nc3ccccc3nc2n1CCCN1CCOCC1 | 28.5 | 27.5* | 10.3 | 10.6 | -10.3 | 29.6*
COc1cccc(C(=O)/C=C/Nc2cc(C)ccc2O)c1 | 1.0 | 30.0* | -5.9 | -31.6 | -12.8 | >50
O=c1cc(N2CCN(Cc3ccccc3)CC2)[nH]c(=O)n1-c1ccc(Br)cc1 | 1.3 | 31.1* | 3.2 | 0.0 | -4.4 | >50
CC(CC(F)(F)F)N1CCC(n2nccc2NC(=O)CCOc2ccccc2)CC1 (stereo unspecified) | / | 26.5* | / | / | -5.7 | >50
COc1ccc(OC(=O)C2CC(=O)N(c3ccc(C)cc3)C2)cc1 (stereo unspecified) | 19.1 | 21.6* | -1.7 | 5.4 | -0.2 | >50
CCN1CCN(c2cc(=O)n(Cc3ccc(F)cc3)c(=O)[nH]2)CC1 | 17.5 | 28.8* | -78.7 | -6.1 | 12.5 | >50
CC1CC1c1ccc(/C=C(\C#N)C(=O)Nc2ccccc2Cl)o1 (stereo unspecified) | -0.6 | 36.5* | -5.4 | -1.1 | -34.0 | 52.3*
Cc1nc2[nH]c(=O)c3c(n2n1)NC1=C(C(=O)CC(C)(C)C1)C3c1ccccc1 (stereo unspecified) | 1.9 | 49.3* | 77.7* | 136.1* | -2.5 | 4.3*
CCOc1ccc(-c2cc3nc(C4CCN(C(=O)OC(C)(C)C)CC4)c(C(=O)O)cn3n2)cc1 | 9.4 | -0.2 | 31.7 | -5.8 | -8.7 | /
O=C(N/N=C/c1c(O)n(-c2ccc(Cl)cn2)c(=O)c2ccccc12)C1CC1 | 0.3 | 2.4 | -14.0 | -65.2 | -5.7 | /
CNS(=O)(=O)c1ccc2c3c(cccc13)C(=O)N2C | / | 4.9 | / | / | -7.1 | /
CC(=O)Nc1sc(N/N=C/c2ccccc2F)nc1-c1ccc(C)cc1 | 29.1 | 0.8 | 12.2 | -13.7 | -3.9 | /
CCOC(=O)N1CCN(/C=C(\C#N)c2nc3ccccc3s2)CC1 | 3.5 | 20.6* | -1.8 | -2.4 | -5.1 | >50
CCn1c(=O)cc(N2CCOCC2)[nH]c1=O | 20.2 | 24.3* | -0.9 | -2.4 | -35.8 | >50
Cn1c2ccccc2c(=O)c2ccc(F)cc21 | / | 35.1* | / | / | 186.0* | 14.9*
CCOc1ccc(NC(=O)CN2C(=O)COc3ccc(Cl)cc32)cc1 | 0.4 | 17.6* | 2.8 | 1.1 | 8.6 | >50
COc1ccc2c(CC(=O)N[C@@H](Cc3ccccc3)C(=O)O)cc(=O)oc2c1C | / | 2.5 | / | / | -4.3 | /
